Bioassay records as filed in PubChem.
HNF4A DNA FP = change in binding of human HNF4 alpha to DNA. P41235. HNF4a-FITC DNA binding, fluorescence polarization, 1 h. activity change, % at 10 µM. 0.3% of 360,000 active. AID 1224865; in the data active = activity change above about 30%, passing the limit was not always enough
Target sequence (P41235 whole entry, looked up): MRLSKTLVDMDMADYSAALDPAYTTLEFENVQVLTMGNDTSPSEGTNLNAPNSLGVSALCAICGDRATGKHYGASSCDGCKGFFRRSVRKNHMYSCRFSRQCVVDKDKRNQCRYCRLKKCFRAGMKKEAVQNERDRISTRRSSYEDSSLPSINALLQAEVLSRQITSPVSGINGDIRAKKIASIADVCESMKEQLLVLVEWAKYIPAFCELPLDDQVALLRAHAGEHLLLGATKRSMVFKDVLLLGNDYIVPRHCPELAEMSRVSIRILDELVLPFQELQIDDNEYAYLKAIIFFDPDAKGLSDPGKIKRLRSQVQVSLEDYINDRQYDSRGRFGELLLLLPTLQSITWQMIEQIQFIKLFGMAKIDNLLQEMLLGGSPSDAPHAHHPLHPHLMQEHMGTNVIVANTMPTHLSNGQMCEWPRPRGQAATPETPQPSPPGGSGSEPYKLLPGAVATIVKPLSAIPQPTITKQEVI
SENP1 inh = SENP1 (human) catalytic domain inhibition; Q9P0U3; recombinant SENP1 catalytic domain, CyPet-SUMO1-YPet FRET cleavage; 0.21% of 360,000 active; AID 624204; inhibition, % at 10 µM;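 active = inhibition at least 30% at 10 µM, raw YFP signal under a set limit, fluorescence ratio 0.5 to 1.5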;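 also: 0% = enzyme with DMSO and 100% = no enzyme wells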
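Assay system – human recombinant His6-tagged SENP1 catalytic domain enzyme · Input – SENP1 enzyme, 20 pM final · Buffer or medium – Tris pH 8 buffer plus EDTA, NaCl, BME, BSA, NP40, catalase · Schedule – 50 min reaction at room temperature · Technique – FRET read of cyan and yellow fluorescence · Control set – no-enzyme wells low, DMSO-plus-enzyme wells high control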
CSN deneddyl inh = inhibitors of human CSN-mediated cullin deneddylation; Q92905; Purified CSN, SCF-Nedd8-OG deneddylation, fluorescence polarization; inhibition, % at 12.5 µM; 0.38% of 360,000 active;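 active = pattern-corrected inhibition above about 35%, with an unprinted fluorescence ratio check between 0.5 and 1.5, limit read from the data, passing the limit was not always enough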;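 also: 0% = enzyme with substrate and 100% = substrate without enzyme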
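Assay system: Purified human Csn5 enzyme expressed in HEK293T cells | Amount: Enzyme 0.24 nM | Measured by: Fluorescence polarization readout | Medium: Tris/NaCl/DTT buffer, pH 7.5 | Compound dosing: One concentration, 12.5 µM, 0.25% DMSO | Times: 90 min incubation of compound, enzyme and substrate at room temperature | Control set: no-enzyme wells high, enzyme-with-substrate wells low | Read-out: % inhibition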
Rpn11 block = blocks the human proteasome subunit Rpn11; human 26S proteasome, Ub4-pepOG fluorescence polarization; 20S core pre-blocked with epoxomicin; calls only at 20 µM; 0.59% of 360,000 active;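 active = inhibition at 20 µM, scaled to each plate's controls, above about 33%, limit read from the data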
UBC9 SUMO inh = inhibitors of human SUMOylation (UBC9). HTRF SUMOylation assay, SAE1/SAE2 + UBC9, in vitro. inhibition, % at 35 µM. 0.36% of 290,000 active. AID 2006; in the data active = inhibition above about 50%, passing the limit was not always enough
Target sequence (P63279 whole entry, looked up): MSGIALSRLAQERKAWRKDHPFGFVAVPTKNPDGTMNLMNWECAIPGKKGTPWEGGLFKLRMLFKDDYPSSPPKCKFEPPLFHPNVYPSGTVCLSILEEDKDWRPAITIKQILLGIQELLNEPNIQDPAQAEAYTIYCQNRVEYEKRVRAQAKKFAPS
TPT1 inhibitor = inhibitors of Candida albicans tRNA 2'-phosphotransferase TPT1; inhibition, % at 5 µM; recombinant caTPT1, FP RNA substrate dephosphorylation; 0.81% of 300,000 active;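 active = inhibition above the mean of all tested compounds plus 3 SD, set per screening campaign, cut at about 24% in these data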;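 also: plate controls were DMSO alone for no effect and ferristatin control at 100 nM for full effect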
* marks the source's active call; other numbers are inactive results; i = inactive; · = not tested or not shown; + = active, no number. An excerpt weighted towards active compounds, which were near 1.8% of everything screened.

SMILES | HNF4A DNA FP | SENP1 inh | CSN deneddyl inh | Rpn11 block | UBC9 SUMO inh | TPT1 inhibitor
Cc1csc(=O)n1CC(=O)OCC(=O)Nc1ccc(Cl)cc1F | -0.1 | 0.3 | 5.0 | i | · | -1.0
CN1CCN(c2nc(-c3cccc([N+](=O)[O-])c3)nc3ccccc23)CC1 | -2.5 | 4.4 | 44.0* | i | 3.4 | -2.3
O=C(CSc1nc2[nH]ncc2c(=O)n1-c1ccccc1)c1ccc2c(c1)OCCO2 | 2.4 | -0.4 | 3.9 | i | 11.7 | 1.9
Nc1c(N2CCOCC2)cc(Cl)c2nonc12 | -0.5 | 5.8 | -4.3 | i | 100.7 | -3.5
Cc1ccc(C)c(S(=O)(=O)N2CCCC2CNC(=O)C(=O)NCC2CCCO2)c1 (stereo not given) | 33.9* | 2.6 | 4.6 | i | · | -2.3
Cc1ccc(-c2nc3cc(N)ccc3o2)cc1 | -1.2 | -36.4 | -0.1 | i | 51.5* | 0.4
CCN1C(=O)/C(=C/c2cn(-c3ccccc3)nc2-c2cccnc2)SC1=S | 40.4* | 26.8 | 23.4 | · | · | ·
COc1cccc(-c2nnc3sc(-c4ccccc4)nn23)c1 | 3.5 | -34.5 | 1.1 | i | 17.3 | -1.3
COC(=O)C[C@H]1CC[C@H](NC(=O)Nc2ccccc2)[C@@H](CO)O1 | 3.0 | 1.8 | -3.5 | · | · | ·
N#C/C(=C\c1ccc([N+](=O)[O-])o1)c1nc2ccccc2[nH]1 | · | · | · | · | 17.9 | 28.8*
COC(=O)[C@@]1(Cc2ccc(F)cc2)[C@H]2c3cc(C(=O)N(C)C)n(Cc4cc(C)n(C)n4)c3C[C@H]2CN1C(=O)c1ccccc1 | -0.7 | 0.2 | 102.1* | · | · | ·
COc1ccc(C)cc1S(=O)(=O)N(CC(=O)N1CCOCC1)c1cc(C)cc(C)c1 | -0.7 | 3.4 | -0.2 | i | -1.5 | -3.6
CCc1ccc(NC(=O)C(CC)Sc2nc3cc4c(cc3c(=O)n2Cc2ccco2)OCO4)cc1 (stereo not given) | 2.8 | 0.6 | -1.3 | i | 54.1* | 0.1
CC(=O)Nc1c(O)c2ccccc2[nH]c1=O | 0.9 | 0.2 | -2.0 | i | 13.4 | -1.2
CC(C)CC(=O)Nc1ccc2oc(-c3cccnc3)nc2c1 | -6.3 | 0.8 | -0.9 | i | 52.8* | -0.2
CCOC(=O)C1=NN(C(=O)c2ccc(C)cc2)C(O)(c2ccc(Cl)cc2)C1 (stereo not given) | 4.5 | 31.0* | 7.5 | i | -12.5 | 2.3
Cc1ccc(S(=O)(=O)Nc2c(Cl)c(Cl)c(O)c3ccccc23)cc1 | · | · | · | · | 91.5* | -3.8
Cc1ccnc(SCc2ccc(C(=O)O)cc2)n1 | 68.7* | 2.3 | 1.9 | i | 20.5 | 1.9
Cc1ccc(NS(=O)(=O)c2cc([N+](=O)[O-])ccc2NNC(=S)Nc2cc(C)ccc2C)c(C)c1 | 13.7 | 61.9* | 7.2 | i | -24.4 | 8.3
CCOC(=O)[C@]12CCCC=C1N(Cc1ccco1)C(=O)[C@H](CC(=O)NCCCCc1ccccc1)C2 | -0.1 | -3.0 | -3.8 | · | · | ·
COc1cccc(OC)c1-c1nn2c(-c3cc(-c4ccccc4)n[nH]3)nnc2s1 | 224.7* | 0.6 | i | i | 3.4 | 14.9
CCN=C1S/C(=C\c2ccc(N3CCOCC3)cc2C)C(=O)N1CC | 6.5 | -26.9 | -8.5 | i | 1.8 | 0.2
O=C1c2ccccc2C(=O)C12OC2c1cccc2ccccc12 (stereo not given) | -0.6 | 0.7 | 19.6 | i | 95.8* | -2.0
CC1(C(=O)NS(=O)(=O)Cc2cccc(Cl)c2)CCN1C(=O)CC1CCCC1 (stereo not given) | 4.5 | 2.4 | -1.6 | i | · | ·
CCC(=O)OCCNc1cc(SCCC(=O)OC)c2nonc2c1[N+](=O)[O-] | 2.4 | -28.3 | 1.3 | i | 63.4* | -5.6
SMILES | HNF4A DNA FP | SENP1 inh | CSN deneddyl inh | Rpn11 block | UBC9 SUMO inh | TPT1 inhibitor
COc1ccc(-n2c(N)c(C(=O)NCC3CCCO3)c3nc4ccccc4nc32)c(OC)c1 (stereo not given) | 2.9 | -24.4 | 2.3 | i | 82.5 | -0.3
Cc1cc(C)c(NC(=O)CSc2nc3ccc(NC(=O)CSc4nnnn4-c4ccccc4)cc3s2)c(C)c1 | 1.3 | -6.1 | 0.8 | i | 5.2 | -0.8
CN(c1nc2ccccc2nc1Cl)S(=O)(=O)c1ccccc1 | -2.7 | -8.6 | -2.8 | i | 5.0 | -2.9
CC(C)(C)n1nnnc1C(c1ccccn1)N1CCN(C(c2ccccc2)c2ccccc2)CC1 (stereo not given) | -0.7 | -1.1 | -11.8 | i | -20.9 | -3.0
C#CCOCCOCCOCCNc1nc(N2CCN(C(=O)CCCCCCCCCCNC(=O)Cn3cc(C[C@@H](C)O)nn3)CC2)nc(N2CCN(C(=O)CCCCCCCCCCNC(=O)[C@H](CCCN=C(N)N)n3cc(C[C@@H](C)CC)nn3)CC2)n1 | 160.0 | -2.3 | 44.0* | + | · | 0.3
CC(C)NC(=O)c1sc2nc3c(c(-c4cccs4)c2c1N)CN(C)CC3 | -4.2 | 0.9 | -17.7 | i | 45.0 | -13.5
Cc1cc(F)ccc1NS(=O)(=O)c1c(C(=O)N2CCOCC2)c(C)n(C)c1C | 1.7 | 1.5 | 1.1 | i | 11.3 | 0.1
COc1ccc(Nc2nc(Cl)c(C=O)s2)cc1 | 87.9* | -31.2 | 40.7* | · | 4.1 | 10.7
CC(C)c1ccc(S(=O)(=O)/N=C2/C=C(Sc3ncn[nH]3)C(=O)c3ccccc32)cc1 | -6.2 | 3.8 | 24.0 | i | 90.0* | 0.5
CC(CCC(C)C(C)(C)C)[C@@H]1CC[C@H]2C3C[C@H](OS(O)(=S)=S)[C@H]4C[C@H](OS(O)(=S)=S)[C@@H](OS(O)(=S)=S)C[C@]4(C)[C@H]3CC[C@]12C (stereo not given in full) (tested in a mixture with another compound) | -82.0 | -8.0 | 35.0* | + | · | ·
CC(C)N1C(=O)S/C(=C/c2ccc3c(c2)n(C)c(=O)n3C)C1=O | 3.7 | -7.5 | 1.9 | i | -8.3 | -4.6
CC1CCCC(C)N1C(=O)CSc1nc(N)cc(N)n1 (stereo not given) | 53.3* | -1.4 | 0.6 | i | 13.8 | 0.8
CCOC(=O)C1=C(C)NC(=O)NC1c1ccc(NC(C)=O)cc1 (stereo not given) | 5.7 | 5.0 | 0.2 | i | 14.5 | 2.0
OCCCc1nc2n(n1)C(c1ccccc1Cl)C=C(c1cccs1)N2 (stereo not given) | 22.0 | -22.3 | 3.4 | i | 32.3 | 24.2*
O=C(/C=C/Nc1ccc(S(=O)(=O)Nc2ncccn2)cc1)c1ccc(Cl)c(Cl)c1 | 5.1 | -24.5 | 11.5 | + | 4.2 | 3.9
CCNc1nc(-c2ccc(Cl)cc2)cs1 | -0.3 | 0.5 | -5.0 | i | -3.0 | -2.3
O=C(N/N=C/c1ccc2c(c1)OCO2)c1ccc(COCC(F)(F)C(F)F)cc1 | -0.5 | 0.8 | -1.9 | + | 21.2 | -0.1
OCCCCNCc1cc(Br)ccc1OCc1ccccc1F | 2.4 | 0.6 | -1.7 | i | 3.7 | 3.8
CCN(CC)C(=O)C1=C(C)N(Cc2ccc(C(C)(C)C)cc2)C(=O)C(CC(=O)NC(c2ccccc2)c2ccccc2)C1 (stereo not given) | 5.1 | -1.0 | + | i | · | ·
COc1ccccc1C1/C(=C(/O)c2ccccc2)C(=O)C(=O)N1CC(C)C (stereo not given) | 3.3 | 0.8 | 6.2 | i | 2.3 | 0.9
CCOC(=O)C(C)Sc1nc(=O)n2cccc(C)c2n1 (stereo not given) | 2.6 | 3.7 | -0.3 | i | 4.6 | -3.5
O=C(c1ccccc1)c1ccc2nc(-c3ccco3)c(-c3ccco3)nc2c1 | -44.5 | -36.3 | 64.6 | i | 95.3* | 13.8
CC1CC(C)(C)CC2(C1)NC(=O)N(CC(=O)Nc1ccc3[nH]c(=O)[nH]c3c1)C2=O (stereo not given) | 9.1 | -27.5 | 73.2* | i | · | ·
